Test results as given in ChEMBL document CHEMBL1681637, “Synthesis and antitubercular activity of monocyclic nitroimidazoles: insights from econazole” (Bioorg Med Chem Lett, 2011).
In brackets after ≈: the same amount, converted by molar mass.

Columns and labels:
[1] = system: Mycobacterium tuberculosis; test: Antitubercular activity against multidrug-resistant Mycobacterium tuberculosis H37Rv after 7 days by alamar blue assay; type: functional; conditions: 168 h
[2] = system: Mycobacterium tuberculosis; test: Antitubercular activity against multidrug-resistant Mycobacterium tuberculosis H37Rv under anaerobic condition after 7 days by GFP reporter gene assay; type: functional; conditions: 168 h
Procedure, shortened: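 GFP-expressing Mtb H37Rv, made non-replicating by the Wayne hypoxia model, was added to 2-fold DMSO serial compound dilutions inside an anaerobic chamber. Plates were held at 37 °C for 7 days under anaerobiosis, then diluted 10-fold into fresh medium and outgrown for 2 days. Fluorescence was read at ex 485/em 520 nm. MIC was the lowest concentration giving 80% fluorescence inhibition versus bacteria-only wells.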

Row | Compound | MIC [1] [µg/mL] | MIC [2] [µg/mL]
1 | O=[N+]([O-])c1cn(CC(O)c2ccc(F)cc2F)c(Br)n1 (racemic) | 64 (≈ 184 µM) | –
2 | O=[N+]([O-])c1ccc(C(O)Cn2cc([N+](=O)[O-])nc2Br)cc1 (racemic) | 64 (≈ 179 µM) | –
3 | O=[N+]([O-])c1cn(CC(O)c2ccc(Cl)cc2Cl)cn1 (racemic) | 32 (≈ 106 µM) | –
4 | CSc1nc([N+](=O)[O-])cn1CC(OCc1ccc(F)cc1)c1ccc(Cl)cc1Cl (racemic) | > 256 | –
5 | COc1nc([N+](=O)[O-])cn1CC(O)c1ccc(C)cc1C (racemic) | 16 (≈ 54.9 µM) | –
6 | Cc1ccc(C(O)Cn2cc([N+](=O)[O-])nc2Br)c(C)c1 (racemic) | 128 (≈ 376 µM) | –
7 | O=[N+]([O-])c1cn(CC(OCc2ccc(F)cc2)c2ccc(Cl)cc2Cl)cn1 (racemic) | > 256 | –
8 | CSc1nc([N+](=O)[O-])cn1CC(OCc1ccc(Cl)cc1)c1ccc(F)cc1F (racemic) | > 256 | –
9 | O=[N+]([O-])c1cn(CC(O)c2ccccc2)c(Br)n1 (racemic) | 32 (≈ 103 µM) | –
10 | O=[N+]([O-])c1cn(CC(OCc2cc(F)ccc2F)c2ccc(Cl)cc2Cl)cn1 (racemic) | > 256 | –
11 | COc1nc([N+](=O)[O-])cn1CC(OCc1cc(F)cc(F)c1)c1ccc(Cl)cc1Cl (racemic) | > 256 | –
12 | O=[N+]([O-])c1cn(CC(O)c2ccc(F)cc2)c(Br)n1 (racemic) | 128 (≈ 388 µM) | –
13 | O=[N+]([O-])c1cn(CC(OCc2ccc(OC(F)(F)F)cc2)c2ccc(F)cc2F)cn1 (racemic) | > 256 | –
14 | O=[N+]([O-])c1cn(CC(OCc2ccc(F)cc2)c2ccc(Cl)cc2Cl)c(Br)n1 (racemic) | > 256 | –
15 | COc1nc([N+](=O)[O-])cn1CC(O)c1ccc([N+](=O)[O-])cc1 (racemic) | 16 (≈ 51.9 µM) | –
16 | O=[N+]([O-])c1cn(CC(O)c2ccc(Cl)cc2Cl)c(Br)n1 (racemic) | 2 (≈ 5.25 µM) | 8 (≈ 21 µM)
17 | O=[N+]([O-])c1cn(CC(OCc2ccc(Cl)cc2)c2ccc(Cl)cc2Cl)cn1 (racemic) | > 256 | –
18 | COc1nc([N+](=O)[O-])cn1CC(O)c1ccccc1 (racemic) | 8 (≈ 30.4 µM) | –
19 | CSc1nc([N+](=O)[O-])cn1CC(O)c1ccc(Cl)cc1Cl (racemic) | 16 (≈ 45.9 µM) | –
20 | O=[N+]([O-])c1cn(CC(OCc2ccc(Cl)cc2)c2ccc(F)cc2F)cn1 (racemic) | > 256 | –
21 | O=[N+]([O-])c1cn(CC(OCc2ccc(Cl)cc2)c2ccc(Cl)cc2Cl)c(Br)n1 (racemic) | > 256 | –
22 | Cc1nc([N+](=O)[O-])cn1CC(O)c1ccc(Cl)cc1Cl (racemic) | > 256 | –
23 | O=[N+]([O-])c1cn(CC(OCc2cc(F)cc(F)c2)c2ccc(Cl)cc2Cl)c(Br)n1 (racemic) | > 256 | –
24 | O=[N+]([O-])c1cn(CC(OCc2ccc(Cl)cc2)c2ccc(F)cc2F)c(Br)n1 (racemic) | > 256 | –
25 | COc1nc([N+](=O)[O-])cn1CC(O)c1ccc(Cl)cc1 (racemic) | 16 (≈ 53.7 µM) | –

Row | Compound | MIC [1] [µg/mL] | MIC [2] [µg/mL]
26 | COc1nc([N+](=O)[O-])cn1CC(OCc1ccc(OC(F)(F)F)cc1)c1ccc(F)cc1F (racemic) | > 256 | –
27 | O=[N+]([O-])c1cn(CC(OCc2ccccc2F)c2ccc(Cl)cc2Cl)cn1 (racemic) | > 256 | –
28 | O=[N+]([O-])c1cn(CC(OCc2ccc(F)cc2F)c2ccc(Cl)cc2Cl)cn1 (racemic) | > 256 | –
29 | COc1nc([N+](=O)[O-])cn1CC(O)c1ccc(F)cc1F (racemic) | 4 (≈ 13.4 µM) | 4 (≈ 13.4 µM)
30 | O=[N+]([O-])c1cn(CC(O)c2ccc(-c3ccccc3)cc2)c(Br)n1 (racemic) | > 256 | –
31 | O=[N+]([O-])c1cn(CC(O)c2ccc(Cl)cc2)c(Br)n1 (racemic) | 64 (≈ 185 µM) | –
32 | CSc1nc([N+](=O)[O-])cn1CC(OCc1ccc(Cl)cc1)c1ccc(Cl)cc1Cl (racemic) | > 256 | –
33 | O=[N+]([O-])c1cn(CC(OCc2cc(F)cc(F)c2)c2ccc(Cl)cc2Cl)cn1 (racemic) | > 256 | –
34 | COc1nc([N+](=O)[O-])cn1CC(OCc1ccc(F)cc1)c1ccc(F)cc1F (racemic) | > 32 | –
35 | COc1nc([N+](=O)[O-])cn1CC(OCc1ccc(Cl)cc1)c1ccc(Cl)cc1Cl (racemic) | > 256 | –
36 | O=[N+]([O-])c1cn(CC(OCc2ccc(OC(F)(F)F)cc2)c2ccc(Cl)cc2Cl)cn1 (racemic) | > 256 | –
37 | O=[N+]([O-])c1cn(CC(OCc2cc(F)cc(F)c2)c2ccc(F)cc2F)cn1 (racemic) | > 256 | –
38 | COc1nc([N+](=O)[O-])cn1CC(OCc1ccc(F)cc1)c1ccc(Cl)cc1Cl (racemic) | > 256 | –
39 | O=[N+]([O-])c1cn(CC(OCc2ccccc2F)c2ccc(Cl)cc2Cl)c(Br)n1 (racemic) | > 256 | –
40 | COc1nc([N+](=O)[O-])cn1CC(OCc1ccc(Cl)cc1)c1ccc(F)cc1F (racemic) | > 16 | –
41 | COc1nc([N+](=O)[O-])cn1CC(O)c1ccc(F)cc1 (racemic) | 16 (≈ 56.9 µM) | –
42 | O=[N+]([O-])c1cn(CC(O)c2ccc(F)cc2F)cn1 (racemic) | 256 (≈ 951 µM) | –
43 | COc1nc([N+](=O)[O-])cn1CC(O)c1ccc(Cl)cc1Cl (racemic) | 0.5 (≈ 1.51 µM) | 4 (≈ 12 µM)
44 | CSc1nc([N+](=O)[O-])cn1CC(OCc1cc(F)cc(F)c1)c1ccc(Cl)cc1Cl (racemic) | > 256 | –
45 | Cc1nc([N+](=O)[O-])cn1CC(OCc1ccc(Cl)cc1)c1ccc(Cl)cc1Cl (racemic) | > 256 | –
46 | COc1nc([N+](=O)[O-])cn1CC(OCc1ccc(OC(F)(F)F)cc1)c1ccc(Cl)cc1Cl (racemic) | > 256 | –
47 | Clc1ccc(COC(Cn2ccnc2)c2ccc(Cl)cc2Cl)cc1 (stereo not given) [ECONAZOLE] | 16 (≈ 41.9 µM) | –
48 | O=[N+]([O-])c1cn(CC(OCc2ccc(F)cc2)c2ccc(F)cc2F)cn1 (racemic) | > 256 | –
49 | O=[N+]([O-])c1cn2c(n1)OC[C@@H](OCc1ccc(OC(F)(F)F)cc1)C2 [PRETOMANID] | 0.13 (≈ 0.362 µM) | 2 (≈ 5.57 µM)
50 | COc1nc([N+](=O)[O-])cn1CC(O)c1ccc(-c2ccccc2)cc1 (racemic) | 0.5 (≈ 1.47 µM) | 1 (≈ 2.95 µM)
